Laboratory results reported in PubChem BioAssay.
The source made the active and inactive calls.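 The calls were made as follows, unless noted: active = viability at or below 30% in both replicate assays; inconclusive = viability at or below 30% in just one of the two assays; inactive = the rest.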

Key:
[1] = HUVEC growth inhibition – cell-based, human, primary screen (AID 575); details: HUVEC proliferation, CellTiter-Glo luminescence, 72 h; at 10 µM; stronger effect = lower value;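 also: 100% = median of untreated cell wells with 0.1% DMSO on each plate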
In short: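 system = HUVEC primary cells | amount = 1250 cells/well | buffer or medium = supplemented EBM, 2% fetal bovine serum | dosing = single-point 10 µM, DMSO 0.1% final | times = 72 h compound incubation | detection = CTG luminescence | read-out = % viability relative to median vehicle-well signal on each plate | control set = vehicle and MePR control wells | format = collagen-coated 384-well format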

[2] = growth inhibitors of H69AR lung tumor, primary screen, human, duplicate replicates (AID 580;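 active = viability at or under a set limit in both replicates, limit being median viability minus 3 SD, cut at about 48% in these data, passing the limit was not always enough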;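 also: 100% = mean luminescence of untreated wells and 0% = no signal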); details: H69AR lung tumor cells viability, ATP luminescence, 72 h; at 10 µM; stronger effect = lower value
[3] = reversal of MRP1-mediated doxorubicin resistance, pilot screen, H69AR cells, doxorubicin co-treatment (AID 601;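 active = viability loss from added drug above about 55%, and viability with drug at most 40%, in both replicates, limit read from the data, passing the limit was not always enough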); details: CellTiter-Glo, 72 h, at 10 µM; for differential viability (reversal): stronger effect = higher value
[4] = 384-well plate pilot, post-Golgi transport modulator project, inhibition of yeast transport mutant growth (AID 636; in the data active = inhibition above about 31%); details: absorbance 615 nm, about 18 h, stronger effect = higher value
[5] = growth suppression of yeast trafficking mutant, preliminary HTS, modulators of trafficking downstream of Golgi apparatus project, 1536-format plate, OD 615 nm (AID 637; in the data active = inhibition above about 30%); details: yeast transport mutant growth, absorbance 615 nm, 18 h; stronger effect = higher value
[6] = H69AR cells + 2 uM doxorubicin, measured here: viability with 2 uM doxorubicin, stronger effect = lower value
[7] = H69AR cells, compound alone cytotoxicity

| Structure (SMILES) | viability [1] | viability [2] | differential viability (reversal) ([3]; H69AR cells + 2 uM doxorubicin) | viability [3, 6] | viability [3, 7] | inhibition [4] | inhibition [5] |
| --- | --- | --- | --- | --- | --- | --- | --- |
| CC(=O)Nc1ccc(S(=O)(=O)N2CCSC2c2ccccc2)cc1 (stereo not given) | 99.6% (inactive) | 91.5% (inactive) | 5.05% (inactive) | 86.4% | 91.5% | -1.82% (inactive) | 0.32% (inactive) |
| COc1cccc(N2CCN(c3ncnc4c3[nH]c3ccc(F)cc34)CC2C)c1 (stereo not given) | 2.17% (active) | 3.55% (active) | -1.01% (inactive) | 4.56% | 3.55% | 71% (active) | 29.6% (inactive) |
| Cc1ccc(C)c(Cn2c(=O)n(CCC(=O)NCc3ccco3)c(=O)c3sccc32)c1 | 74.6% (inactive) | 87.7% (inactive) | -0.04% (inactive) | 87.7% | 87.7% | -2.86% (inactive) | -0.63% (inactive) |
| Cc1cc(NC(=O)c2ccc(Cl)cc2)no1 | 96.1% (inactive) | 87.5% (inactive) | 5.82% (inactive) | 81.7% | 87.5% | 2.86% (inactive) | 18.2% (inactive) |
| CCOC(=O)C1CCN(C(=O)c2c(-c3c(Cl)cccc3Cl)noc2C)CC1 | 95.8% (inactive) | 84.8% (inactive) | -6.21% (inactive) | 91.1% | 84.8% | -2.73% (inactive) | -9.68% (inactive) |
| O=C(Nc1ccccc1)N(Cc1cccnc1)Cc1ccco1 | 86.1% (inactive) | 96.8% (inactive) | 12.7% (inactive) | 84.1% | 96.8% | -4.74% (inactive) | 1.75% (inactive) |
| O=C(Cc1ccccc1)Nc1nnc(-c2cccs2)s1 | 96.8% (inactive) | 61.1% (inactive) | -6.04% (inactive) | 67.1% | 61.1% | -2.99% (inactive) | 3.02% (inactive) |
| c1ccc(OCCOc2ncnc3sccc23)cc1 | 100% (inactive) | 98.7% (inactive) | 7% (inactive) | 91.7% | 98.7% | -0.26% (inactive) | -1.75% (inactive) |
| CCC1Cc2c(nc3c4c(nc(N5CCOCC5)c(C#N)c24)NC(C)=N3)O1 (stereo not given) | 94% (inactive) | 88.3% (inactive) | 6.83% (inactive) | 81.5% | 88.3% | -2.99% (inactive) | 4.76% (inactive) |
| O=C(CSCc1ccccn1)Nc1ccccc1 | 102% (inactive) | 94.4% (inactive) | 7.96% (inactive) | 86.4% | 94.4% | -5.07% (inactive) | -6.19% (inactive) |
| Cc1ccc(S(=O)(=O)NC(C(=O)OCC(=O)NC2CCS(=O)(=O)C2)C(C)C)cc1 (stereo not given) | 98.1% (inactive) | 92.9% (inactive) | 0.03% (inactive) | 92.8% | 92.9% | -1.69% (inactive) | 0.63% (inactive) |
| Cc1ccc(-c2ccc(=O)n(CCC(=O)NCCN3CCCCC3C)n2)cc1 (stereo not given) | 94.9% (inactive) | 91.3% (inactive) | 1.11% (inactive) | 90.2% | 91.3% | -4.27% (inactive) | -5.56% (inactive) |
| CN1/C(=C\C(=O)Nc2cccnc2)c2ccccc2CC1(C)C | 99.3% (inactive) | 86.5% (inactive) | -4.08% (inactive) | 90.6% | 86.5% | -4.4% (inactive) | -0.95% (inactive) |
| Nc1nc(NCc2ccco2)nn1-c1ccccc1 | 98% (inactive) | 96.7% (inactive) | 15.7% (inactive) | 80.9% | 96.7% | -7.07% (inactive) | 6.03% (inactive) |
| CC(C)(C)OC(=O)N1CCN(c2ccc(NC(=O)c3cc4ccccc4oc3=O)cc2)CC1 | 103% (inactive) | 93% (inactive) | 8.14% (inactive) | 84.8% | 93% | -5.45% (inactive) | 1.59% (inactive) |
| CN(C)c1nc(N)nc(CSc2nnnn2-c2cccc3ccccc23)n1 | 99.9% (inactive) | 70.1% (inactive) | -3.27% (inactive) | 73.4% | 70.1% | -6.58% (inactive) | 4.13% (inactive) |
| O=C(NCC(=O)N(CCc1ccccc1)C(C(=O)NC1CCCC1)c1cccnc1)c1ccco1 (stereo not given) | 96.9% (inactive) | 99.8% (inactive) | -1.49% (inactive) | 101% | 99.8% | -2.24% (inactive) | -6.98% (inactive) |
| CCOC(=O)c1nn(-c2sc(C(=O)OC)c(C)c2C(=O)OC)cc1O | 105% (inactive) | 85.1% (inactive) | 3.34% (inactive) | 81.7% | 85.1% | -1.82% (inactive) | 3.33% (inactive) |
| Cc1ccc(S(=O)(=O)N2CCCC2)cc1S(=O)(=O)N1CCCC1 | 90.9% (inactive) | 98.6% (inactive) | 5.92% (inactive) | 92.7% | 98.6% | -3.25% (inactive) | 2.54% (inactive) |
| COc1ccc(Nc2ncc3c(n2)CC(c2ccc(OC)cc2)CC3=O)cc1 (stereo not given) | 84.4% (inactive) | 97.4% (inactive) | 3.81% (inactive) | 93.6% | 97.4% | -4% (inactive) | 4.92% (inactive) |
